The values below come from ChEMBL document CHEMBL3271957 (J Med Chem, 1977).

Broadly, the ILS is how much longer treated animals lived than controls. One may read the GI50 as the concentration that inhibits growth by half.

Each structure is given as a SMILES string. ≈ marks a conversion by molar mass, not a printed value.

One data set has as its system Mus musculus. As to the kind of experiment: Toxicity in BDF/1 hybrid mouse xenografted with mouse L1210 cells assessed as optimal nontoxic dose administered q3d on day 1, 4 and 7. The data set is classed as organism-based. To be noted: in vivo. Summed up: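 Male BDF/1 hybrid mice received 10^5 L-1210 leukemia cells ip. Test agents in 0.1 M phosphate buffer (pH 8) were given ip 24 h after implantation (day 1) and again on days 4 and 7. The optimal nontoxic dose is expressed as mg/kg × 3; where marked, it is the highest nontoxic dose tested.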

The subject of the next data set is L1210. As to the kind of experiment: Antitumor activity against mouse L1210 cells allografted in BDF/1 hybrid mouse assessed as increase in life span relative to control. In kind it is functional. An outline of the steps: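 Male BDF/1 hybrid mice inoculated ip with 10^5 L-1210 leukemia cells; test agents dissolved in 0.1 M phosphate buffer (pH 8), given ip 24 h after implantation (day 1) and on days 4 and 7. Median survival times of treated (T) and control (C) groups compared; % ILS = 100 × (T/C − 1).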

The subject of data set [1] is Lacticaseibacillus rhamnosus. Nature of the data set: Antimicrobial activity against Lactobacillus casei ATCC 7469 assessed as growth inhibition. The data set is classed as functional.
The subject of another data set is CCRF-CEM. As to the kind of experiment: Cytotoxicity against human CCRF-CEM cells. To be noted: read-out: ID50 (the source's name). In kind it is functional.
The next data set has as its target T1, Thymidylate synthase (Lactobacillus casei, UniProt P00469).
T1 sequence (P00469 whole entry): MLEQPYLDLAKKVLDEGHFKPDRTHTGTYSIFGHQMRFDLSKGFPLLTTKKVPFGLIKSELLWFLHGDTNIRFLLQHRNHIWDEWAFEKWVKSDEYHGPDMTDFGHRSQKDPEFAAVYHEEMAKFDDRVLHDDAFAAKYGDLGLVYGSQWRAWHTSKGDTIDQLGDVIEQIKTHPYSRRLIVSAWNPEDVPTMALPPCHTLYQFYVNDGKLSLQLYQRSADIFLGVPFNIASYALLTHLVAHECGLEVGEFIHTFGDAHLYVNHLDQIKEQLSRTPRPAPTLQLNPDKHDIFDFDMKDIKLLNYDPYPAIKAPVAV
As to the kind of experiment: Inhibition of MTX-resistant Lactobacillus casei thymidylate synthetase. Set-up: species or system Lacticaseibacillus casei.

Another data set has as its target Dihydrofolate reductase (Lactobacillus casei, UniProt P00381). Nature of the data set: Inhibition of MTX-resistant Lactobacillus casei dihydrofolate reductase. Set-up: species or system Lacticaseibacillus casei.
The nature of data set [2]: Toxicity in BDF/1 hybrid mouse xenografted with mouse L1210 cells administered q3d on day 1, 4 and 7. In kind it is organism-based. The following applies: in vivo. An outline of the steps: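 Male BDF/1 hybrid mice carrying ip-inoculated L-1210 cells (10^5) dosed ip on days 1, 4 and 7 (first dose 24 h post-implant) with compound in 0.1 M phosphate buffer, pH 8. Value expressed as optimal nontoxic dose in mg/kg ×3; where the top level tested was nontoxic, the highest nontoxic dose tested is given.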

Chain of Dihydrofolate reductase (P00381 whole entry): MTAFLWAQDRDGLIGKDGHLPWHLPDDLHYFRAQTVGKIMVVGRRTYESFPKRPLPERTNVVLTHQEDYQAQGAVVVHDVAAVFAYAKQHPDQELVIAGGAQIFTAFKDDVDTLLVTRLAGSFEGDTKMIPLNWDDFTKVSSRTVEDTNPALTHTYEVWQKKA

With `CN(CC1=Nc2c(N)nc(N)nc2NC1)c1ccc(C(=O)N[C@@H](CCC(=O)O)C(=O)O)cc1`, the Activity in the data set with Mus musculus is 30 mg/kg. The ILS in the data set with L1210 came to 9%. Moreover, the GI50 in data set [1] turned out to be 0.02 nM. Also, the IC50 in the data set with CCRF-CEM stood at 0.021 µg/mL (≈ 0.046 µM); on Thymidylate synthase it was 1000 nM; on Dihydrofolate reductase it was 20 nM.

For the compound `CN(CC1=Nc2c(N)nc(N)nc2N(C)C1)c1ccc(C(=O)N[C@@H](CCC(=O)O)C(=O)O)cc1`, the Activity in the data set on Mus musculus is 300 mg/kg. The ILS in the data set on L1210 was 27%. In addition, the GI50 in data set [1] turned out to be 0.1 nM. Also, the IC50 in the data set with CCRF-CEM is 0.23 µg/mL (≈ 0.489 µM); on Thymidylate synthase it was 4000 nM; against Dihydrofolate reductase, 140 nM.

With `CCN1CC(CN(C)c2ccc(C(=O)N[C@@H](CCC(=O)O)C(=O)O)cc2)=Nc2c(N)nc(N)nc21`, in the data set with L1210, the ILS is listed as 18%. Moreover, the 50% growth inhibitory concentration (GI50) in data set [1] turned out to be 0.35 nM. Also, the IC50 in the data set with CCRF-CEM worked out at 0.27 µg/mL (≈ 0.557 µM); against Thymidylate synthase, 20000 nM; at Dihydrofolate reductase, 900 nM. Besides, the MTD in data set [2] is 400 mg/kg.

`CCCCN1CC(CN(C)c2ccc(C(=O)N[C@@H](CCC(=O)O)C(=O)O)cc2)=Nc2c(N)nc(N)nc21`: the Activity with Mus musculus was found to be 100 mg/kg. The ILS in the data set on L1210 was 25%. Also, the GI50 in data set [1] was found to be 1.2 nM. Besides, the IC50 with CCRF-CEM stood at 0.23 µg/mL (≈ 0.449 µM); at Thymidylate synthase, 19000 nM; against Dihydrofolate reductase it was 380 nM.

Regarding `CCCCCCN1CC(CN(C)c2ccc(C(=O)N[C@@H](CCC(=O)O)C(=O)O)cc2)=Nc2c(N)nc(N)nc21`, the ILS in the data set with L1210 was 0%. For the same compound, in data set [1], the concentration for 50% growth inhibition (GI50) turned out to be 0.27 nM. For the same compound, the IC50 in the data set with CCRF-CEM amounted to 0.58 µg/mL (≈ 1.07 µM); against Thymidylate synthase, 43000 nM; against Dihydrofolate reductase, 1800 nM. The MTD in data set [2] was 400 mg/kg.

For the compound `CN(CC1=Nc2c(N)nc(N)nc2N(CC2CCCCC2)C1)c1ccc(C(=O)N[C@@H](CCC(=O)O)C(=O)O)cc1`, in the data set on Mus musculus, the Activity came to 300 mg/kg. Besides, the ILS in the data set with L1210 was determined as 27%. Moreover, in data set [1], the GI50 turned out to be 3.5 nM. Further, the figures for the IC50 in the data set on CCRF-CEM, at Thymidylate synthase and at Dihydrofolate reductase were 0.14 µg/mL (≈ 0.253 µM), 17000 nM and 870 nM, respectively.

On to `CN(CC1=Nc2c(N)nc(N)nc2N(Cc2ccccc2)C1)c1ccc(C(=O)N[C@@H](CCC(=O)O)C(=O)O)cc1`, for which the ILS in the data set on L1210 turned out to be 25%. For the same compound, the GI50 in data set [1] worked out at 0.35 nM. Further, the IC50 in the data set with CCRF-CEM came to 0.78 µg/mL (≈ 1.43 µM); against Thymidylate synthase it was 8000 nM; on Dihydrofolate reductase, 740 nM. In data set [2], this compound returned an MTD of 400 mg/kg.

For the compound `CN(CC1=Nc2c(N)nc(N)nc2N(Cc2ccc(Cl)c(Cl)c2)C1)c1ccc(C(=O)N[C@@H](CCC(=O)O)C(=O)O)cc1`, in the data set with L1210, the ILS is recorded as 36%. Also, the GI50 in data set [1] turned out to be 19.4 nM. Also, the IC50 in the data set with CCRF-CEM is more than 1 µg/mL; against Thymidylate synthase, 13000 nM; on Dihydrofolate reductase, 3600 nM. Further, the MTD in data set [2] is 400 mg/kg.

Turning to `CN(CC1=Nc2c(N)nc(N)nc2N(Cc2cccc3ccccc23)C1)c1ccc(C(=O)N[C@@H](CCC(=O)O)C(=O)O)cc1`, the increase in lifespan (ILS) in the data set on L1210 stood at 0%. Besides, the GI50 in data set [1] worked out at 0.47 nM. Moreover, the IC50 in the data set on CCRF-CEM is more than 1 µg/mL; on Thymidylate synthase, 16000 nM; on Dihydrofolate reductase, 4500 nM. Moreover, the MTD in data set [2] is 400 mg/kg.

`CN(CC1CNc2nc(N)nc(N)c2N1)c1ccc(C(=O)N[C@@H](CCC(=O)O)C(=O)O)cc1` (some centres not stated): the GI50 in data set [1] was 0.14 nM. Further, the values for the IC50 against Thymidylate synthase and against Dihydrofolate reductase were 5000 nM and 200 nM, respectively.

As to `CN(CC1CN(C)c2nc(N)nc(N)c2N1)c1ccc(C(=O)N[C@@H](CCC(=O)O)C(=O)O)cc1` (some centres not stated), the Activity in the data set on Mus musculus was found to be 200 mg/kg. Further, the ILS with L1210 turned out to be 9%. For the same compound, in data set [1], the GI50 worked out at 1.4 nM. Besides, the values for the IC50 in the data set on CCRF-CEM, on Thymidylate synthase and on Dihydrofolate reductase were 0.14 µg/mL (≈ 0.296 µM), 39000 nM and 2500 nM, respectively.

For `CN(Cc1cnc2nc(N)nc(N)c2n1)c1ccc(C(=O)N[C@@H](CCC(=O)O)C(=O)O)cc1` [METHOTREXATE], in the data set with Mus musculus, the Activity came out at 15 mg/kg. Also, the ILS in the data set with L1210 stood at 70%. In addition, the GI50 in data set [1] came to 0.04 nM. Further, the IC50 with CCRF-CEM is 0.018 µg/mL (≈ 0.0396 µM).
